Results published in ChEMBL document CHEMBL1132552, “Synthesis, characterization, and structure-activity relationships of amidine-substituted (bis)benzylidene-cycloketone olefin isomers as potent and selective factor Xa inhibitors” (J Med Chem, 1999).

What was measured:
[1] = biological target: T1, Serine protease 1 (Bos taurus, UniProt P00760); experiment: In vitro inhibition of bovine trypsin(Trp).
T1 sequence (P00760 whole entry): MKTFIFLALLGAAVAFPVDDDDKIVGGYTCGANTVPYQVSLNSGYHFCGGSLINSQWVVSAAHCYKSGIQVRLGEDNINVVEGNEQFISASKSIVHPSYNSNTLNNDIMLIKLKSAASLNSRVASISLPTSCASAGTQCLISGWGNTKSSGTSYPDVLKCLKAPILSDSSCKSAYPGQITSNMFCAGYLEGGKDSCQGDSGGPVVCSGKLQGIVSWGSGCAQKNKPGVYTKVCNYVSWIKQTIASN
Procedure, shortened: (§1)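 Buffer was 150 mM NaCl, 2.5 mM CaCl₂, 50 mM Tris-HCl pH 7.5, 0.1% PEG 6000. Read in a microplate reader at ~23 °C in the dark across varying inhibitor concentrations. Ki from competitive treatment; duplicate runs.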

[2] = biological target: Prothrombin (Homo sapiens, UniProt P00734); experiment: In vitro inhibition of human thrombin(FIIa).
Procedure, shortened: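 Medium: 150 mM NaCl, 2.5 mM CaCl₂, 50 mM Tris-HCl pH 7.5, 0.1% PEG 6000. Microplate reader readings at room temperature (~23 °C), light excluded, varying inhibitor concentrations. Competitive Ki derived; assays in duplicate.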

[3] = biological target: Coagulation factor X (Homo sapiens, UniProt P00742); experiment: In vitro inhibition of human coagulation factor Xa (Xa) in a purified enzyme system.
Chain of Coagulation factor X (P00742 41-179 limits assumed): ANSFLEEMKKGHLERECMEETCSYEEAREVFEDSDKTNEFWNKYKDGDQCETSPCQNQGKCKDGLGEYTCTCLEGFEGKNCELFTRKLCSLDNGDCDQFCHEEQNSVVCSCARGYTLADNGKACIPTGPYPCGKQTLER
Chain of Coagulation factor X (P00742 235-488 limits assumed): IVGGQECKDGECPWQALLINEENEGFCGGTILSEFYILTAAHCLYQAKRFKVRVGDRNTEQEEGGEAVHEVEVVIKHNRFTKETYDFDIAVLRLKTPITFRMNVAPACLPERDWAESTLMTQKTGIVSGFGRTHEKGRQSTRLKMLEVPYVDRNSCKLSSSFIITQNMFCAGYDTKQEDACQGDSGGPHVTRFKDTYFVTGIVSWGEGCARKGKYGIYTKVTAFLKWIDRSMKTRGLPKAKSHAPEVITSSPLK
Procedure, shortened: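 Buffer: 150 mM NaCl, 2.5 mM CaCl₂, 50 mM Tris-HCl pH 7.5, 0.1% PEG 6000. For very tight binding, enzyme was lowered to 0.1 nM, or data at 0.3 and 1 nM enzyme were fitted to a modified Morrison equation.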

[4] = biological target: T1, Serine protease 1; experiment: In vitro inhibition of bovine trypsin (Trp).; procedure, shortened: as §1

| Ki [1] | Ki [2] | Ki [3] | Ki [4] | Structure (SMILES) |
| --- | --- | --- | --- | --- |
| 56 nM | 630 nM | 3300 nM |  | N=C(N)c1ccc(/C=C2\CC(c3ccccc3)C/C(=C\c3ccc(C(=N)N)cc3)C2=O)cc1 (stereo not drawn) |
| 730 nM | 19200 nM | 230 nM |  | N=C(N)c1ccc(/C=C2/CC/C(=C\c3ccc(C(=N)N)cc3)C2=O)cc1 |
| > 5000 nM | 2900 nM | > 5000 nM |  | NC(=O)c1ccc(/C=C2/CCCC/C(=C/c3ccc(C(N)=O)cc3)C2=O)cc1 |
| 440 nM | 810 nM | 18 nM |  | N=C(N)c1ccc(/C=C2/CCC/C(=C/c3ccc(C(=N)N)cc3)C2=O)cc1 |
| 170 nM |  |  |  | N=C(N)c1ccc(/C=C2\CCC/C(=C\c3ccc(C(=N)N)cc3)C2=O)cc1 |
| 310 nM | 2100 nM | 1800 nM |  | N=C(N)c1ccc(/C=C2\CCCCC/C(=C\c3ccc(C(=N)N)cc3)C2=O)cc1 |
| 3000 nM | 730 nM | 960 nM |  | N=C(N)c1ccc(/C=C2\CCCCCCC/C(=C\c3ccc(C(=N)N)cc3)C2=O)cc1 |
| > 500 nM | > 500 nM | > 500 nM |  | N=C(N)c1ccc(/C=C2\CCCC/C(=C\c3ccc(C(N)=O)cc3)C2=O)cc1 |
| 160 nM | 325 nM | 395 nM |  | N=C(N)c1ccc(/C=C2/CC(c3ccccc3)C/C(=C\c3ccc(C(=N)N)cc3)C2=O)cc1 (stereo not drawn) |
| > 5000 nM | > 5000 nM | > 5000 nM |  | CN(C)C(=N)c1ccc(/C=C2/CCCC/C(=C\c3ccc(C(=N)N(C)C)cc3)C2=O)cc1 |
| 190 nM | 290 nM | 2.8 nM |  | N=C(N)c1ccc(/C=C2/CCCCCC/C(=C/c3ccc(C(=N)N)cc3)C2=O)cc1 |
| 590 nM | 2200 nM | 4600 nM |  | N=C(N)c1ccc(/C=C2\CC/C(=C\c3ccc(C(=N)N)cc3)C2=O)cc1 |
| 260 nM | 120 nM |  |  | N=C(N)c1ccc(/C=C2/CCC/C(=C\c3ccc(C(=N)N)cc3)C2=O)cc1 |
|  |  | > 5000 nM |  | NC(=O)c1ccc(/C=C2/CCCC/C(=C\c3ccc(C(N)=O)cc3)C2=O)cc1 |
|  | > 5000 nM | > 5000 nM | > 5 µM | CN(C)C(=N)c1ccc(/C=C2\CCCC/C(=C\c3ccc(C(=N)N(C)C)cc3)C2=O)cc1 |
| 100 nM | 1100 nM | 4.8 nM |  | COC(=O)C1C/C(=C/c2ccc(C(=N)N)cc2)C(=O)/C(=C\c2ccc(C(=N)N)cc2)C1 (stereo not drawn) |
| 430 nM | > 50000 nM | 6.9 nM |  | N=C(N)c1ccc(/C=C2/CC(C(=O)O)C/C(=C/c3ccc(C(=N)N)cc3)C2=O)cc1 (stereo not drawn) |
| 224 nM | 600 nM | > 500 nM |  | COC(=O)C1C/C(=C/c2ccc(C(=N)N)cc2)C(=O)/C(=C/c2ccc(C(=N)N)cc2)C1 (stereo not drawn) |
| 500 nM | 350 nM | 1850 nM |  | N=C(N)c1ccc(/C=C2\CCCC/C(=C/c3ccc(C(N)=O)cc3)C2=O)cc1 |
| 15 nM | 120 nM | 52 nM |  | CN(C)C(=N)c1ccc(/C=C2/CCCC/C(=C\c3ccc(C(=N)N)cc3)C2=O)cc1 |

| Ki [1] | Ki [2] | Ki [3] | Ki [4] | Structure (SMILES) |
| --- | --- | --- | --- | --- |
| 30 nM | 1600 nM | 12 nM |  | C/N=C(\N)c1ccc(/C=C2/CCCC/C(=C/c3ccc(C(=N)N)cc3)C2=O)cc1 |
| 61 nM | 630 nM | 225 nM |  | CCOC(=O)N1C/C(=C/c2ccc(C(=N)N)cc2)C(=O)/C(=C/c2ccc(C(=N)N)cc2)C1 |
| 500 nM | 3700 nM | 350 nM |  | CN(C)C(=N)c1ccc(/C=C2\CCCC/C(=C\c3ccc(C(=N)N)cc3)C2=O)cc1 |
| 840 nM |  |  |  | C/N=C(\N)c1ccc(/C=C2\CCCC/C(=C\c3ccc(C(=N)N)cc3)C2=O)cc1 |
| 20 nM | 380 nM | 2.5 nM |  | CCOC(=O)N1C/C(=C/c2ccc(C(=N)N)cc2)C(=O)/C(=C\c2ccc(C(=N)N)cc2)C1 |
| 880 nM | 21500 nM | 24400 nM |  | N=C(N)c1ccc(/C=C2\CC(C(=O)O)C/C(=C\c3ccc(C(=N)N)cc3)C2=O)cc1 (stereo not drawn) |
| 72 nM | 4400 nM | > 5000 nM |  | COC(=O)C1C/C(=C\c2ccc(C(=N)N)cc2)C(=O)/C(=C/c2ccc(C(=N)N)cc2)C1 (stereo not drawn) |
| 125 nM | 3300 nM | > 5000 nM |  | CCOC(=O)N1C/C(=C\c2ccc(C(=N)N)cc2)C(=O)/C(=C/c2ccc(C(=N)N)cc2)C1 |
| 2200 nM |  |  |  | N=C(N)c1ccc(/C=C2/CCCCCCC/C(=C/c3ccc(C(=N)N)cc3)C2=O)cc1 |
| 90 nM |  |  |  | CN(C)C(=N)c1ccc(/C=C2/CCCC/C(=C/c3ccc(C(=N)N)cc3)C2=O)cc1 |
| 155 nM | 360 nM | 500 nM |  | C/N=C(/N)c1ccc(/C=C2/CCCC/C(=C\c3ccc(C(=N)N)cc3)C2=O)cc1 |
| 2100 nM | 150 nM |  |  | N=C(N)c1ccc(/C=C2/CCCCCCC/C(=C\c3ccc(C(=N)N)cc3)C2=O)cc1 |
| > 5000 nM | > 5000 nM | 1600 nM |  | CN(C)C(=N)c1ccc(/C=C2/CCCC/C(=C/c3ccc(C(=N)N(C)C)cc3)C2=O)cc1 |
| 340 nM |  | 320 nM |  | N=C(N)c1ccc(/C=C2/CCCCCC/C(=C\c3ccc(C(=N)N)cc3)C2=O)cc1 |
| 100 nM | 1700 nM | 5.2 nM |  | N=C(N)c1ccc(/C=C2/CC(c3ccccc3)C/C(=C/c3ccc(C(=N)N)cc3)C2=O)cc1 (stereo not drawn) |
| 690 nM | 110 nM | 50 nM |  | N=C(N)c1ccc(/C=C2/CCCC/C(=C/c3ccc(C(N)=O)cc3)C2=O)cc1 |
| 100 nM | 300 nM | 4.6 nM |  | N=C(N)c1ccc(/C=C2/CCCCC/C(=C/c3ccc(C(=N)N)cc3)C2=O)cc1 |
| 1500 nM | 3700 nM | 390 nM |  | N=C(N)c1ccc(/C=C2\CCCCCC/C(=C\c3ccc(C(=N)N)cc3)C2=O)cc1 |
| 30 nM |  | 130 nM |  | N=C(N)c1ccc(/C=C2/CCCCC/C(=C\c3ccc(C(=N)N)cc3)C2=O)cc1 |
